≈ marks a conversion by molar mass, not a printed value. Calls of active or inactive are those of the source. No cut-off for these calls is given here.
Key:
Rhizopus arrhizus [1] = assay: Antifungal activity against drug-susceptible Rhizopus oryzae UTHSC 06-1351 by broth microdilution method; format: functional
In short: (§1)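 Posaconazole MIC in ug/ml, determined by broth microdilution following the CLSI guidelines for moulds (M38-A2).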

Rhizopus arrhizus [2] = assay: Antifungal activity against drug-susceptible Rhizopus oryzae UTHSC 06-89 infected in OF1 mouse assessed as reduction in brain fungal load at 10-30 mg/kg, po bid; format: functional, organism-based
Rhizopus arrhizus [3] = assay: Antifungal activity against drug-susceptible Rhizopus oryzae UTHSC 06-3913 by broth microdilution method; format: functional; in short: as §1
Rhizopus arrhizus [4] = assay: Antifungal activity against drug-susceptible Rhizopus oryzae UTHSC 04-2159 at 5 ug by disk diffusion assay; format: functional; conditions: read-out: DIZ
In short: (§2)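 Neo-Sensitabs tablet diffusion on Mueller-Hinton agar, following guidelines for molds; 9 mm tablets containing 5 µg posaconazole; inhibition zone diameter measured in mm; zone breakpoints applied at 24 h.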

Rhizopus arrhizus [5] = assay: Antifungal activity against drug-susceptible Rhizopus oryzae UTHSC 06-4336 at 5 ug by disk diffusion assay; format: functional; conditions: read-out: DIZ
In short: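 Neo-Sensitabs tablet diffusion on Mueller-Hinton agar, run per the mould guidelines. Tablets are 9 mm in diameter and carry 5 ug posaconazole. The read-out is the inhibition zone diameter in mm.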

Rhizopus arrhizus [6] = assay: Antifungal activity against drug-susceptible Rhizopus oryzae UTHSC 06-4035 after 24 to 48 hrs; format: functional
In short: (§3)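 Minimum fungicidal concentration taken from the broth microdilution plates. From each well with complete inhibition (optically clear), 20 ul is plated on potato dextrose agar. Plates are incubated at 35°C for 24 to 48 h. The MFC is the lowest drug concentration giving no growth.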

Rhizopus arrhizus [7] = assay: Antifungal activity against drug-susceptible Rhizopus oryzae UTHSC 05-3132 by broth microdilution method; format: functional; in short: as §1
Rhizopus arrhizus [8] = assay: Antifungal activity against drug-susceptible Rhizopus oryzae UTHSC 03-228 after 24 to 48 hrs; format: functional
Rhizopus arrhizus [9] = assay: Antifungal activity against drug-susceptible Rhizopus oryzae UTHSC 06-2374 by broth microdilution method; format: functional; in short: as §1
Rhizopus arrhizus [10] = assay: Antifungal activity against drug-susceptible Rhizopus oryzae UTHSC 04-278 after 24 to 48 hrs; format: functional
In short: (§4)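 Minimum fungicidal concentration: 20 µl from each microdilution well showing complete inhibition (optically clear) plated on potato dextrose agar, incubated 35°C for 24 to 48 h; MFC taken as lowest drug concentration giving no growth.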

Rhizopus arrhizus [11] = assay: Antifungal activity against drug-susceptible Rhizopus oryzae UTHSC 05-197 after 24 to 48 hrs; format: functional; in short: as §4
Rhizopus arrhizus [12] = assay: Antifungal activity against drug-intermediate Rhizopus oryzae UTHSC 03-3165 by broth microdilution method; format: functional
In short: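 Broth microdilution MIC in µg/ml, run per the CLSI (formerly NCCLS) guideline for filamentous fungi, M38-A2.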

Rhizopus arrhizus [13] = assay: Antifungal activity against drug-susceptible Rhizopus oryzae UTHSC 03-112 at 5 ug by disk diffusion assay; format: functional; conditions: read-out: DIZ
In short: (§5)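 Neo-Sensitabs tablet diffusion on Mueller-Hinton agar, following the guidelines for molds. Tablets were 9 mm in diameter and held 5 µg of drug. The read-out was inhibition zone diameter in mm.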

Rhizopus arrhizus [14] = assay: Antifungal activity against drug-susceptible Rhizopus oryzae UTHSC 06-731 after 24 to 48 hrs; format: functional
Rhizopus arrhizus [15] = assay: Antifungal activity against drug-susceptible Rhizopus oryzae UTHSC 02-439 at 5 ug by disk diffusion assay; format: functional; conditions: read-out: DIZ; in short: as §5
Rhizopus arrhizus [16] = assay: Antifungal activity against drug-susceptible Rhizopus oryzae UTHSC 06-1351 after 24 to 48 hrs; format: functional; in short: as §3
Rhizopus arrhizus [17] = assay: Antifungal activity against drug-susceptible Rhizopus oryzae UTHSC 04-1241 by broth microdilution method; format: functional
In short: (§6)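 CLSI broth microdilution for filamentous fungi (M38-A2); MIC recorded in µg/ml against clinical isolates; breakpoints applied at 24 h.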

Rhizopus arrhizus [18] = assay: Antifungal activity against drug-susceptible Rhizopus oryzae UTHSC 2868 after 24 to 48 hrs; format: functional
Rhizopus arrhizus [19] = assay: Antifungal activity against drug-susceptible Rhizopus oryzae UTHSC 06-2457 after 24 to 48 hrs; format: functional; in short: as §3
Rhizopus arrhizus [20] = assay: Antifungal activity against drug-susceptible Rhizopus oryzae UTHSC 03-511 infected in OF1 mouse assessed as reduction in kidney fungal load at 10-30 mg/kg, po bid; format: functional, organism-based
In short: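 Immunosuppressed male OF1 mice (cyclophosphamide 200 mg/kg i.p. plus 5-fluorouracil 150 mg/kg i.v., day −1) infected i.v. with 2 × 10^4 CFU; oral gavage twice daily from 24 h post-challenge; 10 mice/group killed day 4; kidneys homogenized in 2 ml saline, 10-fold dilutions plated on potato dextrose agar, 24 h at 35°C for CFU.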

Rhizopus arrhizus [21] = assay: Antifungal activity against drug-susceptible Rhizopus oryzae UTHSC 05-1817 after 24 to 48 hrs; format: functional; in short: as §4
Rhizopus arrhizus [22] = assay: Antifungal activity against drug-susceptible Rhizopus oryzae UTHSC 03-3110 at 5 ug by disk diffusion assay; format: functional; conditions: read-out: DIZ; in short: as §2
Rhizopus arrhizus [23] = assay: Antifungal activity against drug-susceptible Rhizopus oryzae UTHSC 03-511 at 5 ug by disk diffusion assay; format: functional; conditions: read-out: DIZ; in short: as §2
Rhizopus arrhizus [24] = assay: Antifungal activity against drug-susceptible Rhizopus oryzae UTHSC 2868 by broth microdilution method; format: functional
Rhizopus arrhizus [25] = assay: Antifungal activity against drug-susceptible Rhizopus oryzae UTHSC 06-4035 by broth microdilution method; format: functional; in short: as §1
Rhizopus arrhizus [26] = assay: Antifungal activity against drug-intermediate Rhizopus oryzae UTHSC 05-3032 infected in OF1 mouse assessed as reduction in brain fungal load at 10-30 mg/kg, po bid treated 24 hrs after fungal infection; format: functional, organism-based
In short: (§7)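 Tissue burden in immunosuppressed male OF1 mice, using cyclophosphamide 200 mg/kg i.p. plus 5-fluorouracil 150 mg/kg i.v. on day −1. Mice received 2 × 10^4 CFU i.v. by tail vein, then oral gavage at 10, 20 or 30 mg/kg BID from 24 h post-challenge, with ceftazidime cover; untreated controls. Groups of 10 were killed on day 4. Kidneys and brains were homogenized in 2 ml saline, serially diluted 10-fold, plated on PDA and counted after 24 h at 35°C.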

Rhizopus arrhizus [27] = assay: Antifungal activity against drug-susceptible Rhizopus oryzae UTHSC 06-731 by broth microdilution method; format: functional
Rhizopus arrhizus [28] = assay: Antifungal activity against drug-susceptible Rhizopus oryzae UTHSC 05-197 by broth microdilution method; format: functional; in short: as §6
Rhizopus arrhizus [29] = assay: Antifungal activity against drug-susceptible Rhizopus oryzae UTHSC 05-2975 by broth microdilution method; format: functional; in short: as §1
Rhizopus arrhizus [30] = assay: Antifungal activity against drug-intermediate Rhizopus oryzae UTHSC 04-3109 infected in OF1 mouse assessed as reduction in kidney fungal load at 10-30 mg/kg, po bid treated 24 hrs after fungal infection; format: functional, organism-based; in short: as §7
Rhizopus arrhizus [31] = assay: Antifungal activity against drug-susceptible Rhizopus oryzae UTHSC 06-2457 by broth microdilution method; format: functional; in short: as §1
Rhizopus arrhizus [32] = assay: Antifungal activity against drug-susceptible Rhizopus oryzae UTHSC 03-547 by broth microdilution method; format: functional; in short: as §6
Rhizopus arrhizus [33] = assay: Antifungal activity against drug-susceptible Rhizopus oryzae UTHSC 02-2882 infected in OF1 mouse assessed as increase in mouse survival at 20-30 mg/kg, po bid treated 24 hrs after fungal infection; format: functional, organism-based
In short: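 Survival model in male OF1 mice, 30 g. Mice were immunosuppressed 1 day before infection with cyclophosphamide 200 mg/kg i.p. plus 5-fluorouracil 150 mg/kg i.v., then infected i.v. via lateral tail vein with 2 × 10^4 CFU in 0.2 ml saline. Oral gavage at 10, 20 or 30 mg/kg BID began 24 h post-challenge for 7 days. Ceftazidime 5 mg/day s.c. was given days 1–7. Groups of 10 were checked daily for 20 days; untreated controls.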

With `CC[C@@H]([C@H](C)O)n1ncn(-c2ccc(N3CCN(c4ccc(OC[C@@H]5CO[C@@](Cn6cncn6)(c6ccc(F)cc6F)C5)cc4)CC3)cc2)c1=O` [POSACONAZOLE] the MIC (Rhizopus arrhizus [1]) was 0.25 µg/mL (≈ 0.357 µM), the Activity (Rhizopus arrhizus [2]) was “Active” and the MIC (Rhizopus arrhizus [3]) was 0.5 µg/mL (≈ 0.713 µM). It also gave a zone of inhibition at 5 µg/disc (Rhizopus arrhizus [4]) of 20 mm, a zone of inhibition at 5 µg/disc (Rhizopus arrhizus [5]) of 20 mm and an MFC (Rhizopus arrhizus [6]) of 0.5 µg/mL (≈ 0.713 µM). For the same molecule, the MIC (Rhizopus arrhizus [7]) was 0.5 µg/mL (≈ 0.713 µM), the MFC (Rhizopus arrhizus [8]) was 1 µg/mL (≈ 1.43 µM) and the MIC (Rhizopus arrhizus [9]) was 0.5 µg/mL (≈ 0.713 µM). The MFC (Rhizopus arrhizus [10]) was greater than 16 µg/mL, the MFC (Rhizopus arrhizus [11]) was 0.5 µg/mL (≈ 0.713 µM) and the MIC (Rhizopus arrhizus [12]) was 2 µg/mL (≈ 2.85 µM). It also gave a zone of inhibition at 5 µg/disc (Rhizopus arrhizus [13]) of 20 mm, an MFC (Rhizopus arrhizus [14]) of 0.5 µg/mL (≈ 0.713 µM) and a zone of inhibition at 5 µg/disc (Rhizopus arrhizus [15]) of 22 mm. For the same molecule, the MFC (Rhizopus arrhizus [16]) was 0.5 µg/mL (≈ 0.713 µM), the MIC (Rhizopus arrhizus [17]) was 0.5 µg/mL (≈ 0.713 µM) and the MFC (Rhizopus arrhizus [18]) was 8 µg/mL (≈ 11.4 µM). For the same molecule, the MFC (Rhizopus arrhizus [19]) was greater than 16 µg/mL, the Activity (Rhizopus arrhizus [20]) was “Active” and the MFC (Rhizopus arrhizus [21]) was 2 µg/mL (≈ 2.85 µM). The zone of inhibition at 5 µg/disc (Rhizopus arrhizus [22]) was 17 mm, the zone of inhibition at 5 µg/disc (Rhizopus arrhizus [23]) was 22 mm and the MIC (Rhizopus arrhizus [24]) was 1 µg/mL (≈ 1.43 µM). The MIC (Rhizopus arrhizus [25]) was 0.5 µg/mL (≈ 0.713 µM), the Activity (Rhizopus arrhizus [26]) was “inactive” and the MIC (Rhizopus arrhizus [27]) was 0.5 µg/mL (≈ 0.713 µM). For the same molecule, the MIC (Rhizopus arrhizus [28]) was 0.25 µg/mL (≈ 0.357 µM), the MIC (Rhizopus arrhizus [29]) was 1 µg/mL (≈ 1.43 µM) and the Activity (Rhizopus arrhizus [30]) was “Active”. For the same molecule, the MIC (Rhizopus arrhizus [31]) was 1 µg/mL (≈ 1.43 µM), the MIC (Rhizopus arrhizus [32]) was 0.25 µg/mL (≈ 0.357 µM) and the Activity (Rhizopus arrhizus [33]) was “Active”.

— ChEMBL document CHEMBL1255417, “Correlation between in vitro activity of posaconazole and in vivo efficacy against Rhizopus oryzae infection in mice” (Antimicrob Agents Chemother, 2010)
